We go through two compounds from ChEMBL document CHEMBL4364291, “Benzylideneacetone Derivatives Inhibit Osteoclastogenesis and Activate Osteoblastogenesis Independently Based on Specific Structure-Activity Relationship” (J Med Chem, 2019).

Activity calls are given as the source filed them. The calls are words filed in the database; no cut-off is given here.

Data set [1] relates to BMDM. Nature of the data set: Inhibition of RANKL-induced osteoclastogenesis in C57BL/6 mouse bone marrow macrophages assessed as reduction in NFATc1 expression at 0.5 uM measured over 5 days by Western blot analysis. The class given is functional, cell-based. The method, boiled down:
(§1)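 C57BL/6 BMM were grown with M-CSF plus RANKL over the course of osteoclastogenesis, treated at 0.5 or 10 μM. NF-κB and NFATc1 were followed by Western blot. The negative control was M-CSF only.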

In data set [2] the test system is Mus musculus. Kind of data set: Antiosteoporotic activity in ddY mouse model of OVX-induced osteoporosis assessed as increase in trabecular number in femur bone at 1 mg/kg, po administered once daily via gavage for 4 weeks by microcomputed tomographic analysis. The class given is functional, organism-based. In short, it runs like this: (§2)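 Female ddY mice were ovariectomized. Oral gavage began 1 week after surgery and ran once daily for 28 d. Vehicle was 300 μL PBS containing 0.5% (v/v) DMSO, also given to sham and OVX controls. Mice were then euthanized and femur and tibia fixed for CT imaging. Values are mean ± SD of four mice.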

The test system of data set [3] is BMDM. Nature of the data set: Inhibition of RANKL-induced osteoclastogenesis in C57BL/6 mouse bone marrow macrophages assessed as increase in NFkappaB expression at 0.5 uM measured over 5 days by Western blot analysis. The class given is functional, cell-based. The method, boiled down:
as §1

The subject of data set [4] is Mus musculus. Kind of data set: Antiosteoporotic activity in ddY mouse model of OVX-induced osteoporosis assessed as increase in cross-sectional thickness in femur bone at 1 mg/kg, po administered once daily via gavage for 4 weeks by microcomputed tomographic analysis. The class given is functional, organism-based. In short, it runs like this: as §2
For another data set, the system named is PC-3. Kind of data set: Antiproliferative activity against human PC3 cells after 24 hrs by MTT assay. The class given is functional. The conditions noted are these: PC-3, 24 h, read-out: LD50 (the source's name). The method, boiled down: (§3)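 Cells were maintained in DMEM at 37 °C under 5% CO2. Growth and survival were estimated by MTT assay, and the value is reported as LD50.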

Data set [5] deals with MC3T3-E1. Nature of the data set: Induction of osteoblast differentiation in mouse MC3T3-E1 cells assessed as increase in osteocalcin expression at 50 uM after 14 days by Western blot analysis relative to control. The class given is functional. In short, it runs like this:
(§4)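 MC3T3-E1 cells were differentiated with osteoblast differentiation factors, with or without 50 μM compound, for 21 d. The negative control lacked differentiation factors. Osteocalcin in culture medium was measured by Western blot at 7, 14 and 21 d. Values are mean ± SD of three independent experiments.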

Data set [6] concerns BMDM. Kind of data set: Inhibition of M-CSF/RANKL-induced osteoclast differentiation in C57BL/6 mouse bone marrow macrophages co-cultured with mouse MC3T3-E1 cells assessed as reduction in multinucleated TRAP+ cells measured on day 6 by TRAP staining-based inverted microscopic analysis. The class given is functional, cell-based. The method, boiled down: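 C57BL/6 BMM were cocultured with MC3T3-E1 preosteoblasts in osteoclast and osteoblast differentiation factors. The negative control had M-CSF only. Compound was added at a final 10 μM. TRAP staining and inverted-microscope inspection were done on day 6.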

Data set [7] relates to BMDM. Kind of data set: Inhibition of M-CSF/RANKL-induced osteoclast differentiation in C57BL/6 mouse bone marrow macrophages co-cultured with mouse MC3T3-E1 at 10 uM measured on day 7. The class given is functional, cell-based.
Data set [8] has as its system MC3T3-E1. Nature of the data set: Induction of osteoblast differentiation in mouse MC3T3-E1 cells assessed as increase in osteocalcin expression at 50 uM after 7 days by Western blot analysis relative to control. The class given is functional. In short, it runs like this:
as §4
(In western blotting, separated proteins are transferred to a membrane and probed.)

In data set [9] the test system is MC3T3-E1. Nature of the data set: Induction of osteoblast differentiation in mouse ascorbic acid/beta-glycerophosphate-induced MC3T3-E1 cells assessed as increase in RUNX2 expression at 50 uM after 21 days by Western blot analysis relative to control. The class given is functional. In short, it runs like this:
(§5)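 MC3T3-E1 cells were induced with osteoblast differentiation factors, with or without 50 μM compound, for 21 d. Cells were harvested at 7, 14 and 21 d and RUNX2 was quantified by Western blot against untreated differentiated cells. The negative control lacked differentiation factors. Values are mean ± SD of three independent experiments.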

Data set [10] deals with BMDM. Nature of the data set: Inhibition of RANKL-induced osteoclastogenesis in C57BL/6 mouse bone marrow macrophages assessed as effect on NFkappaB expression at 10 uM measured over 5 days by Western blot analysis. The class given is functional, cell-based. The method, boiled down:
as §1

The nature of data set [11]: Cytotoxicity against human ASC cells after 24 hrs by MTT assay. The note with it: read-out: LD50. The class given is cell-based. The method, boiled down: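 Human adipose-derived mesenchymal stem cells were grown in CB-ADMSC-GM medium at 37 °C under 5% CO2. Cell growth and survival were measured by MTT assay and reported as LD50.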
The subject of data set [12] is MC3T3-E1. Nature of the data set: Induction of osteoblast differentiation in mouse MC3T3-E1 cells co-cultured with C57BL/6 mouse bone marrow macrophages assessed as activation of ALP production at 10 uM measured on day 7 relative to control. The class given is functional. The method, boiled down:
(§6)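 MC3T3-E1 cells were cocultured with C57BL/6 BMM in differentiation factors for both cell types, with 10 μM compound, and grown for 21 d. ALP production was measured at 7, 14 and 21 d after coculture induction, relative to untreated cells.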

Data set [13] in a line: Cytotoxicity against mouse NIH/3T3 cells after 24 hrs by MTT assay. The class given is cell-based, NIH3T3. The note with it: read-out: LD50. In short, it runs like this: as §3
For orientation: Formazan colour is commonly taken as a measure of viable cells.

The subject of data set [14] is MC3T3-E1. Nature of the data set: Induction of osteoblast differentiation in mouse MC3T3-E1 cells co-cultured with C57BL/6 mouse bone marrow macrophages assessed as activation of ALP production at 10 uM measured on day 21 relative to control. The class given is functional. The method, boiled down: as §6
Data set [15] has as its system MC3T3-E1. Nature of the data set: Induction of osteoblast differentiation in ascorbic acid/beta-glycerophosphate-induced mouse MC3T3-E1 cells assessed as increase in RUNX2 expression at 50 uM after 14 days by Western blot analysis relative to control. The class given is functional. In short, it runs like this:
as §5

Data set [16] in a line: Cytotoxicity against human HaCaT cells after 24 hrs by MTT assay. The class given is cell-based. The conditions noted are these: read-out: LD50. In short, it runs like this: as §3
The next data set concerns AGS. Kind of data set: Antiproliferative activity against human AGS cells after 24 hrs by MTT assay. The class given is functional. The note with it: read-out: LD50 (the source's name).
Data set [17] relates to BMDM. Nature of the data set: Inhibition of RANKL-induced osteoclastogenesis in C57BL/6 mouse bone marrow macrophages assessed as effect on NFATc1 expression at 10 uM measured over 5 days by Western blot analysis. The class given is functional, cell-based. The method, boiled down: as §1
Data set [18] can be described thus: Inhibition of M-CSF/RANKL-induced osteoclast differentiation in C57BL/6 mouse bone marrow macrophage assessed as reduction in multinucleated TRAP+ cells at 10 uM incubated for 6 days with fresh media replacement on day 3 and measured on day 6 by TRAP staining-based microscopic analysis relative to control. The class given is functional. The note with it: C57BL/6, BMDM. In short, it runs like this:
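BMM came from femur and tibia marrow of 5–8-week-old male C57BL/6 mice and were purified over lymphocyte separation medium. Cells, 1 × 10^5 per well, were grown in α-MEM/10% FBS with M-CSF (60 ng/mL) and RANKL (150 ng/mL) for 6 d, medium changed day 3. Compound range was 0.01−100 μM. TRAP+ multinucleated cells were counted on day 6.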

A word on the inhibition: it is the drop in the measured response relative to a control, in per cent. Consider `COc1ccc(/C=C/C(C)=O)cc1O`, for which the inhibition entry in the data set on BMDM [1] and in the data set with BMDM [3] was “Active” throughout. Further, the result with Mus musculus [2] and with Mus musculus [4] was Active.
Take `CC(=O)/C=C/c1ccc(O)c(O)c1`: the CC50 in the data set with PC-3 was determined as 66 µM; with AGS it was 60 µM. Besides, the “fold change (FC)” value with MC3T3-E1 [5] is reported as 4.1; with MC3T3-E1 [8], 1.8; in the data set on MC3T3-E1 [9] it was 3.2; in the data set with MC3T3-E1 [15], 1.4. Moreover, in the data set on BMDM [6], the inhibition result is “Dose-dependent effect”. For the same compound, the inhibition result in the data set on BMDM [7] is “Active”. Moreover, the inhibition entry in the data set with BMDM [10] and in the data set with BMDM [17] was “inactive” in each case. Besides, the CC50 at 24 h in data set [11] is 2800 µM; in [13], over 5000 µM; in data set [16] it was 3500 µM. The Activity in the data set on MC3T3-E1 [12] and in the data set with MC3T3-E1 [14] was 100% each time. The inhibition at 10 µM in data set [18] stood at 100%.
